In ChEMBL document CHEMBL1134010, “Syntheses and antifungal activities of novel 3-amido bearing pseudomycin analogues” (Bioorg Med Chem Lett, 2001):
≈ marks a conversion by molar mass, not a printed value. Positions of bridges follow the written chain, without caps; N, C: chain ends. Non-standard residues stand in square brackets, D forms with d. Residues, ends and D or L forms follow the SMILES beside them. Groups on a side chain read outwards from the residue. *: point of attachment. Tetradecanoyl(3R-OH) = CCCCCCCCCCC[C@@H](O)CC(=O)*; Asp(3S-OH) = N[C@H](C(=O)O)[C@H](O)C(=O)O; Thr(4-Cl) = N[C@H](C(=O)O)[C@H](O)CCl; aThr = C[C@H](O)[C@H](N)C(=O)O; dDab = NCC[C@@H](N)C(=O)O; Dab = NCC[C@H](N)C(=O)O; Dhb = C/C=C(\N)C(=O)O

Experiments:
Aspergillus fumigatus = assay: In vitro minimum inhibitory concentration (MIC) against Aspergillus fumigatus.; type: functional
Outline: (§1)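 Tested against Candida albicans, Cryptococcus neoformans and Aspergillus fumigatus, with PSB as positive control. MIC is taken as the lowest drug concentration giving 90–100% inhibition of visible growth relative to drug-free controls.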

Cryptococcus neoformans = assay: In vitro minimum inhibitory concentration (MIC) against Cryptococcus neoformans.; type: functional; outline: as §1
Candida albicans [1] = assay: In vivo efficacy against murine Candidiasis dosed four times by intraperitoneal administration post-infection using Reed and Muench method.; type: functional; details: ip
Outline: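 Systemic candidiasis in mice, with PSB and amphotericin B as positive controls. Analogues were given at 20, 10 and 5 mg/kg, four doses at 0, 4, 24 and 48 post-infection. ED50 is the dose giving 50% survival relative to untreated infected animals, calculated by the Reed and Muench method.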

Candida albicans [2] = assay: In vitro minimum inhibitory concentration (MIC) against Candida albicans.; type: functional; outline: as §1
Mus musculus [3] = assay: Toxicity at a dose of 100 mg/kg in mice; Death; details: in vivo
Mus musculus [4] = assay: Toxicity at a dose of 125 mg/kg in mice; Death; details: in vivo

MIC (Aspergillus fumigatus) [µg/mL]	MIC (Cryptococcus neoformans) [µg/mL]	MIC (Candida albicans [2]) [µg/mL]	SMILES	ED50 (Candida albicans [1]) [mg/kg]	Toxicity (Mus musculus [3])	Toxicity (Mus musculus [4])
20 (≈ 15.8 µM)	< 0.01	5 (≈ 3.96 µM)	C/C=C1\NC(=O)[C@H]([C@H](C)O)NC(=O)[C@H](CCN)NC(=O)[C@H](CCCCN)NC(=O)[C@H](CC(=O)NCCCC)NC(=O)[C@@H](CCN)NC(=O)[C@@H](NC(=O)C[C@H](O)CCCCCCCCCCC)COC(=O)[C@H]([C@H](O)CCl)NC(=O)[C@H]([C@H](O)C(=O)O)NC1=O	5.9	–	–
> 20	1.25 (≈ 0.928 µM)	> 20	C/C=C1\NC(=O)[C@H]([C@H](C)O)NC(=O)[C@H](CCN)NC(=O)[C@H](CCCCN)NC(=O)[C@H](CC(=O)NCCCCCCCCCC)NC(=O)[C@@H](CCN)NC(=O)[C@@H](NC(=O)C[C@H](O)CCCCCCCCCCC)COC(=O)[C@H]([C@H](O)CCl)NC(=O)[C@H]([C@H](O)C(=O)O)NC1=O	> 20	–	–
> 20	0.01 (≈ 0.00726 µM)	5 (≈ 3.63 µM)	C/C=C1\NC(=O)[C@H]([C@@H](C)O)NC(=O)[C@H](CCN)NC(=O)[C@H](CCCCN)NC(=O)[C@H](CC(=O)N[C@@H](CCCN=C(N)N)C(=O)OC)NC(=O)[C@@H](CCN)NC(=O)[C@@H](NC(=O)C[C@H](O)CCCCCCCCCCC)COC(=O)[C@H]([C@H](O)CCl)NC(=O)[C@H]([C@H](O)C(=O)O)NC1=O	< 5	–	–
20 (≈ 15.6 µM)	0.01 (≈ 0.00782 µM)	1 (≈ 0.782 µM)	C/C=C1\NC(=O)[C@H]([C@H](C)O)NC(=O)[C@H](CCN)NC(=O)[C@H](CCCCN)NC(=O)[C@H](CC(=O)NCC(=O)OC)NC(=O)[C@@H](CCN)NC(=O)[C@@H](NC(=O)C[C@H](O)CCCCCCCCCCC)COC(=O)[C@H]([C@H](O)CCl)NC(=O)[C@H]([C@H](O)C(=O)O)NC1=O ({Tetradecanoyl(3R-OH)}-S[dDab]D([Gly-OMe])K[Dab][aThr][Dhb][Asp(3S-OH)][Thr(4-Cl)]; ester 1-C)	< 5	–	–
10 (≈ 7.74 µM)	< 0.01	10 (≈ 7.74 µM)	C/C=C1\NC(=O)[C@H]([C@H](C)O)NC(=O)[C@H](CCN)NC(=O)[C@H](CCCCN)NC(=O)[C@H](CC(=O)NCCCN(C)C)NC(=O)[C@@H](CCN)NC(=O)[C@@H](NC(=O)C[C@H](O)CCCCCCCCCCC)COC(=O)[C@H]([C@H](O)CCl)NC(=O)[C@H]([C@H](O)C(=O)O)NC1=O	< 5	–	–
20 (≈ 16.2 µM)	0.156 (≈ 0.126 µM)	0.625 (≈ 0.506 µM)	C/C=C1\NC(=O)[C@H]([C@H](C)O)NC(=O)[C@H](CCN)NC(=O)[C@H](CCCCN)NC(=O)[C@H](CC(=O)NCC)NC(=O)[C@@H](CCN)NC(=O)[C@@H](NC(=O)C[C@H](O)CCCCCCCCCCC)COC(=O)[C@H]([C@H](O)CCl)NC(=O)[C@H]([C@H](O)C(=O)O)NC1=O	–	–	–
> 20	0.156 (≈ 0.121 µM)	5 (≈ 3.87 µM)	C/C=C1\NC(=O)[C@H]([C@H](C)O)NC(=O)[C@H](CCN)NC(=O)[C@H](CCCCN)NC(=O)[C@H](CC(=O)NCCCCCC)NC(=O)[C@@H](CCN)NC(=O)[C@@H](NC(=O)C[C@H](O)CCCCCCCCCCC)COC(=O)[C@H]([C@H](O)CCl)NC(=O)[C@H]([C@H](O)C(=O)O)NC1=O	> 12	–	–
20 (≈ 15 µM)	< 0.01	5 (≈ 3.75 µM)	C/C=C1\NC(=O)[C@H]([C@H](C)O)NC(=O)[C@H](CCN)NC(=O)[C@H](CCCCN)NC(=O)[C@H](CC(=O)NCCCCCCN(C)C)NC(=O)[C@@H](CCN)NC(=O)[C@@H](NC(=O)C[C@H](O)CCCCCCCCCCC)COC(=O)[C@H]([C@H](O)CCl)NC(=O)[C@H]([C@H](O)C(=O)O)NC1=O	< 5	–	–
> 20	1.25 (≈ 0.913 µM)	1.25 (≈ 0.913 µM)	C/C=C1\NC(=O)[C@H]([C@@H](C)O)NC(=O)[C@H](CCN)NC(=O)[C@H](CCCCN)NC(=O)[C@H](CC(=O)N[C@@H](Cc2ccccc2)C(=O)OC)NC(=O)[C@@H](CCN)NC(=O)[C@@H](NC(=O)C[C@H](O)CCCCCCCCCCC)COC(=O)[C@H]([C@H](O)CCl)NC(=O)[C@H]([C@H](O)C(=O)O)NC1=O	> 15	–	–

SMILES	MIC (Aspergillus fumigatus) [µg/mL]	MIC (Cryptococcus neoformans) [µg/mL]	MIC (Candida albicans [2]) [µg/mL]	ED50 (Candida albicans [1]) [mg/kg]	Toxicity (Mus musculus [3])	Toxicity (Mus musculus [4])
C/C=C1\NC(=O)[C@H]([C@H](C)O)NC(=O)[C@H](CCN)NC(=O)[C@H](CCCCN)NC(=O)[C@H](CC(=O)NCCC)NC(=O)[C@@H](CCN)NC(=O)[C@@H](NC(=O)C[C@H](O)CCCCCCCCCCC)COC(=O)[C@H]([C@H](O)CCl)NC(=O)[C@H]([C@H](O)C(=O)O)NC1=O	> 20	0.078 (≈ 0.0625 µM)	1.25 (≈ 1 µM)	6	Death	Death
